In experiment [1] the test system is Zika virus. The experiment in a line: Substrate activity at recombinant ZIKV NS3 pro domain fused NS2B protease at pH 7.4 after 30 mins by fluorescence assay. Summed up: (§1)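 pH profile: NS2BLNNS3pro 1.64×10^-8 M with substrate 2.44×10^-5 M in citrate (pH 3.0), acetate (4.0, 5.0), MES (6.0), MOPS (7.0), Tris (7.4, 10.0) or HEPES (8.0); fluorescence increase followed at 37 °C over 30 min.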

The subject of experiment [2] is Zika virus. Kind of experiment: Substrate activity at recombinant ZIKV NS3 pro domain fused NS2B protease assessed as ratio of Kcat to Km in Tris-CHAPS-glycerol buffer at pH 7.4 after 30 mins. In outline:
(§2)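 Continuous fluorescence assay (Ex 320, Em 450 nm) in 10 mM Tris-HCl pH 7.4, 20% glycerol, 1 mM CHAPS at 37 °C; substrate (1.0×10-7 to 4×10^-5 M final) added to 1.64×10^-8 M NS2BLNNS3pro. Initial rates from linear portions, inner-filter corrected; KM and kcat from double-reciprocal Michaelis-Menten plots; triplicate, SD ≤20%.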

The subject of experiment [3] is Zika virus. Kind of experiment: Substrate activity at recombinant ZIKV NS3 pro domain fused NS2B protease assessed as Km in Tris-CHAPS-glycerol buffer at pH 7.4 after 30 mins. In outline:
as §2

The test system of experiment [4] is Zika virus. The experiment in a line: Substrate activity at recombinant ZIKV NS3 pro domain fused NS2B protease at pH 3 to 6 after 30 mins by fluorescence assay. In outline: as §1
The test system of experiment [5] is Zika virus. The experiment in a line: Substrate activity at recombinant ZIKV NS3 pro domain fused NS2B protease at pH 8 to 10 after 30 mins by fluorescence assay. In outline: as §1
The test system of experiment [6] is Zika virus. Kind of experiment: Substrate activity at recombinant ZIKV NS3 pro domain fused NS2B protease at pH 7.4.
For experiment [7], the system named is Zika virus. The experiment in a line: Substrate activity at 6.86x10'-6M of recombinant ZIKV NS3 pro domain fused NS2B protease. To be noted: in the assay text read “6.86x10'-10M” for “6.86x10'-6M”. Summed up:
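Limit of detection: decreasing amounts of recombinant NS2BLNNS3pro titrated against substrate at 2.44 × 10^-5 M in PBS pH 7.4, 37 °C, 30 min; fluorescence read at 450 nm (Ex 320 nm); detection limit from fluorescence increase versus enzyme concentration; triplicate.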

For experiment [8], the system named is Zika virus. Kind of experiment: Substrate activity at recombinant ZIKV NS3 pro domain fused NS2B protease by HPLC method.
Experiment [9] relates to Zika virus. Kind of experiment: Substrate activity at recombinant ZIKV NS3 pro domain fused NS2B protease assessed as Kcat in PBS at pH 7.4 after 30 mins. In outline: (§3)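 Kinetic constants determined in PBS pH 7.4 with the recombinant NS2BLNNS3pro; cleavage followed by ABZ fluorescence (Ex 320, Em 450 nm) at 37 °C; initial rates fitted and KM, kcat obtained from double-reciprocal Michaelis-Menten plots.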

The subject of experiment [10] is Zika virus. Kind of experiment: Substrate activity at recombinant ZIKV NS3 pro domain fused NS2B protease assessed as ratio of Kcat to Km in PBS at pH 7.4 after 30 mins. In outline: as §3
The nature of experiment [11]: Selectivity ratio of substrate activity at recombinant ZIKV NS3 pro domain fused NS2B protease to substrate activity at West Nile virus protease.
The subject of experiment [12] is Zika virus. Kind of experiment: Substrate activity at recombinant ZIKV NS3 pro domain fused NS2B protease assessed as Km in PBS at pH 7.4 after 30 mins. Summed up:
as §3

Experiment [13] relates to Zika virus. The experiment in a line: Substrate activity at recombinant ZIKV NS3 pro domain fused NS2B protease assessed as Kcat in Tris-CHAPS-glycerol buffer at pH 7.4 after 30 mins. Summed up:
as §2

Active and inactive are the calls of the source. The calls are words filed in the database; no cut-off is given here. Non-standard residues stand in square brackets, D forms with d. Residues, ends and D or L forms follow the SMILES beside them. Tyr(3-NO2) = N[C@@H](Cc1ccc(O)c([N+](=O)[O-])c1)C(=O)O; 2Abz = Nc1ccccc1C(=O)O

With `CC(C)[C@H](NC(=O)c1ccccc1N)C(=O)N[C@@H](CCCCN)C(=O)N[C@@H](CCCCN)C(=O)N[C@@H](CCCNC(=N)N)C(=O)N[C@@H](C)C(=O)N[C@@H](C)C(=O)N[C@@H](CCC(=O)O)C(=O)N[C@@H](Cc1ccc(O)c([N+](=O)[O-])c1)C(N)=O` (H-[2Abz]VKKRAAE[Tyr(3-NO2)]-NH2), the outcome in the experiment on Zika virus [1] was Active.
With `CC(C)[C@H](NC(=O)c1ccccc1N)C(=O)N[C@@H](CCCCN)C(=O)N[C@@H](CCCCN)C(=O)N[C@@H](CCCNC(=N)N)C(=O)N[C@@H](C)C(=O)N[C@@H](C)C(=O)N[C@@H](CC(=O)O)C(=O)N[C@@H](Cc1ccc(O)c([N+](=O)[O-])c1)C(N)=O` (H-[2Abz]VKKRAAD[Tyr(3-NO2)]-NH2), the outcome in the experiment with Zika virus [1] was Active.
As for `CC(=O)N[C@H](CCCNC(=N)N)C(=O)N[C@@H](CCCCN)C(=O)N[C@@H](CCCN)C(=O)N[C@@H](CCCNC(=N)N)C(=O)Nc1ccc2c(CC(N)=O)cc(=O)oc2c1`, in the experiment with Zika virus [2], the kcat/Km was determined as 1.1 ×10⁶ /M/s.
A word on the Km: it is the concentration of substrate that gives half-maximal velocity. As usually defined, the kcat is the maximal rate divided by the concentration of active sites. For the compound `CC(C)[C@H](NC(=O)c1ccccc1N)C(=O)N[C@@H](CCCCN)C(=O)N[C@@H](CCCCN)C(=O)N[C@@H](CCCNC(=N)N)C(=O)N[C@@H](C)C(=O)N[C@@H](C)C(=O)N[C@@H](Cc1c[nH]c2ccccc12)C(=O)N[C@@H](Cc1ccc(O)c([N+](=O)[O-])c1)C(N)=O` (H-[2Abz]VKKRAAW[Tyr(3-NO2)]-NH2), the Km with Zika virus [3] was 1.23 µM; with Zika virus [12], 6.97 µM. Also, in the experiment on Zika virus [4], the result was inactive. Further, the outcome in the experiment on Zika virus [5], with Zika virus [6], in the experiment with Zika virus [7], with Zika virus [8] and in the experiment with Zika virus [1] was Active. The kcat was 16.3 s⁻¹ in the experiment on Zika virus [9] and 151 s⁻¹ in the experiment with Zika virus [13]. For the same compound, the kcat/Km with Zika virus [10] turned out to be 2.32 ×10⁶ /M/s; with Zika virus [2], 1.26 ×10⁸ /M/s. In addition, the Ratio in experiment [11] amounted to 200.

The record behind these values is ChEMBL document CHEMBL4266009, “One Step Beyond: Design of Substrates Spanning Primed Positions of Zika Virus NS2B-NS3 Protease” (ACS Med Chem Lett, 2018).
